A word on the IC50: it is the concentration at which inhibition is half-maximal. Read a low IC50 as higher potency. As usually defined, the Ki is a measure of affinity in units of concentration, obtained from inhibition or displacement.

For experiment [1], the target named is T1, P2Y purinoceptor 1 (Homo sapiens, UniProt P47900). The experiment is described as follows: Antagonistic activity against P2Y purinoceptor 1. In kind it is functional. The procedure, abridged: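 Human P2Y1 stably expressed in 1321N1 astrocytoma cells, labeled 18–24 h at 37 °C with 1.0 µCi [3H]myo-inositol in inositol-free DMEM. Inositol phosphate accumulation was stimulated by 30 nM 2MeSADP over 10 min at 37 °C with 10 mM LiCl. Total [3H]inositol phosphates were measured by anion exchange. IC50 came from a four-parameter logistic fit; ≥3 experiments, duplicate or triplicate.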
T1 sequence (P47900 whole entry): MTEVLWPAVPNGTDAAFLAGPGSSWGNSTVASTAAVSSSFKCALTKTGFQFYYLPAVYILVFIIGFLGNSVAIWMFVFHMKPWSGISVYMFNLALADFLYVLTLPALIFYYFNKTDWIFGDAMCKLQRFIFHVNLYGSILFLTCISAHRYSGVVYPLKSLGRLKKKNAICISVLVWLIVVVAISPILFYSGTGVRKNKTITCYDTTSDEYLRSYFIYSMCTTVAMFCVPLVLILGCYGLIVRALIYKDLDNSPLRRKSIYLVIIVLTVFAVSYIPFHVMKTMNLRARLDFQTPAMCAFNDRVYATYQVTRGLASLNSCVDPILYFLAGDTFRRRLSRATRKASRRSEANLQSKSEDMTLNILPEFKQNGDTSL

Experiment [2] has as its target T1, P2Y purinoceptor 1. As to the kind of experiment: Inhibition of [3H]5 binding to P2Y purinoceptor 1 expressed in Sf9 cells. The procedure, abridged:
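Membranes were from Sf9 cells expressing human P2Y1 via recombinant baculovirus. They were incubated 30 min at 4 °C with [3H]5 (~20 nM or 10 nM as stated) across a wide analogue concentration range. Samples were filtered over glass-fiber with ice-cold 10 mM Tris pH 7.5/145 mM NaCl and counted by scintillation. Assays were triplicate, three experiments. Ki = IC50/(1+[L]/Kd), Kd 8 nM.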

Turning to `Nc1nc(I)nc2c1ncn2C1CC(OP(=O)(O)O)[C@]2(COP(=O)(O)O)C[C@H]12` (stereo partly specified), the midpoint of inhibition in experiment [1], the IC50, lay at 0.087 µM. In experiment [2], this molecule yielded a Ki of 0.0126 µM.

Take `CSc1nc(N)c2ncn([C@H]3C[C@H](OP(=O)(O)O)[C@]4(COP(=O)(O)O)C[C@H]34)c2n1`: the half-maximal inhibitory concentration (IC50) in experiment [1] is 0.367 µM. The molecule further yielded an inhibitory constant (Ki) in experiment [2] of 0.863 µM.

The molecule `CNc1nc(I)nc2c1ncn2[C@H]1C[C@H](OP(=O)(O)O)[C@]2(COP(=O)(O)O)C[C@H]12` came in with an IC50 in experiment [1] of 0.0084 µM. The molecule further displayed a Ki in experiment [2] of 0.00078 µM.

In experiment [1], `CCCCCCc1nc(NC)c2ncn([C@H]3C[C@H](OP(=O)(O)O)[C@]4(COP(=O)(O)O)C[C@H]34)c2n1` gave an IC50 of 0.452 µM. Further, the Ki in experiment [2] was 0.08 µM.

The molecule `CNc1nc(F)nc2c1ncn2[C@H]1C[C@H](OP(=O)(O)O)[C@]2(COP(=O)(O)O)C[C@H]12` returned an IC50 in experiment [1] of 0.356 µM. In addition, in experiment [2], affinity was put at a Ki of 0.045 µM.

In turn, `CNc1nc(SC)nc2c1ncn2[C@H]1C[C@H](OP(=O)(O)O)[C@]2(COP(=O)(O)O)C[C@H]12` registered an IC50 in experiment [1] of 0.221 µM. Moreover, the Ki in experiment [2] came out at 0.091 µM.

For `CNc1nc(C)nc2c1ncn2[C@H]1C[C@H](OP(=O)(O)O)[C@]2(COP(=O)(O)O)C[C@H]12`, in experiment [1], inhibition was half-maximal at 0.049 µM (IC50). Besides, the affinity in experiment [2] corresponds to a Ki of 0.0036 µM.

In the case of `CNc1nc(Br)nc2c1ncn2C1CC(OP(=O)(O)O)[C@]2(COP(=O)(O)O)C[C@H]12` (stereo partly specified), in experiment [1], the half-inhibitory concentration (IC50) is 0.037 µM. In addition, the Ki in experiment [2] worked out at 0.0051 µM.

Molecule `CCCC/C=C/c1nc(NC)c2ncn([C@H]3C[C@H](OP(=O)(O)O)[C@]4(COP(=O)(O)O)C[C@H]34)c2n1` came in with an IC50 in experiment [1] of 1.87 µM. The molecule also had a Ki in experiment [2] of 0.33 µM.

As to `CCCC/C=C\c1nc(NC)c2ncn([C@H]3C[C@H](OP(=O)(O)O)[C@]4(COP(=O)(O)O)C[C@H]34)c2n1`, the IC50 in experiment [1] amounted to 2.4 µM. Moreover, the inhibition constant Ki in experiment [2] was 0.43 µM.

Consider `CNc1nc([Se]C)nc2c1ncn2C1CC(OP(=O)(O)O)[C@]2(COP(=O)(O)O)C[C@H]12` (stereo partly specified), for which, in experiment [1], inhibition was half-maximal at 0.377 µM (IC50). In experiment [2], affinity was put at a Ki of 0.035 µM.

Consider `CNc1ncnc2c1ncn2[C@H]1C[C@H](OP(=O)(O)O)[C@]2(COP(=O)(O)O)C[C@H]12`, for which the IC50 in experiment [1] was determined as 0.157 µM. Also, the Ki in experiment [2] is 0.0176 µM.

Regarding `CNc1nc(Cl)nc2c1ncn2[C@H]1C[C@H](OP(=O)(O)O)[C@]2(COP(=O)(O)O)C[C@H]12`, half-maximal inhibition in experiment [1] (IC50) required 0.052 µM. The same molecule yielded an inhibitory constant (Ki) in experiment [2] of 0.0025 µM.

For the origin of these results see ChEMBL document CHEMBL1145892, “2-Substitution of adenine nucleotide analogues containing a bicyclo[3.1.0]hexane ring system locked in a northern conformation: enhanced potency as P2Y1 receptor antagonists” (J Med Chem, 2003).
